Laboratory results published in ChEMBL document CHEMBL1124868, “Synthesis and anti-HIV-1 activity of 2'-"up"-fluoro analogues of active anti-AIDS nucleosides 3'-azido-3'-deoxythymidine (AZT) and 2',3'-dideoxycytidine (DDC)” (J Med Chem, 1990).
“And” between values parts separate entries of the source, which are not always exact repeats. Identical values can stand only once.

Legend:
HL-60 = assay: Cytotoxicity was tested in HL60 cells by the trypan blue exclusion assay.; assay type: functional, cell-based; details: Homo sapiens
In short: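 HL60 cells exposed to at least five compound concentrations plus no-drug control, in duplicate in 96-well plates. Growth inhibition counted by trypan blue exclusion on a hemocytometer. IC50 derived by median-effect plot analysis.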

MT4 [1] = assay: AntiHIV-1 activity measured in MT-4 cells at 5 to 6 different concentrations, using the P24 antigen enzyme-linked immunosorbent assay (ELISA).; assay type: functional, cell-based; details: Homo sapiens
In short: (§1)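 MT4 cells infected with HIV-1 at 200 TCID50 per 10^6 cells, adsorbed 1 h at 37 °C, 5% CO2, washed, resuspended at 10^6 cells/3 mL. Compounds added immediately at five to six concentrations. After 5 days at 37 °C, cell-free supernatant assayed for P24 core antigen by ELISA kit or for RT activity. EC50 from median-effect plot analysis against untreated infected controls.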

MT4 [2] = assay: AntiHIV-1 activity measured in MT-4 cells at 5 to 6 different concentrations, using the reverse transcriptase (RT) assay; assay type: functional, cell-based; details: Homo sapiens; in short: as §1
MT4 [3] = assay: Cytotoxicity was tested in MT-4 cells by the XTT-microculture tetrazolium assay.; assay type: functional, cell-based; details: Homo sapiens
In short: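 MT4 cells exposed in duplicate in 96-well plates to at least five concentrations for 4 days. PMS-XTT (0.075 mM PMS with 1 mg/mL XTT in serum-free medium) added, then 6 h at 37 °C before reading. IC50 derived by median-effect plot analysis.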

[4] = Selectivity ratio to IC50 of MT4 cells and EC50, anti-HIV activity of MT-4 cells; assay type: functional
In short: (§2)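 Selectivity ratio is the cytotoxic IC50 (MT4 or HL60 cells, […]) divided by the anti-HIV-1 EC50 from P24 ELISA or RT assay in infected MT4 cells.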

[5] = Selectivity ratio to IC50 of HL60 cells and EC50, anti-HIV activity of MT-4 cells; assay type: functional, HL-60; in short: as §2

| Compound | IC50 (HL-60) [µM] | EC50 (MT4 [1]) [µM] | EC50 (MT4 [2]) [µM] | IC50 (MT4 [3]) [µM] | Selectivity ratio [4] | Selectivity ratio [5] |
| --- | --- | --- | --- | --- | --- | --- |
| Nc1ccn([C@@H]2O[C@H](CO)C[C@@H]2F)c(=O)n1 | 707 | 2.66 | 2.54 | 1480 | 328 and 343 | 266 and 278 |
| Cc1cn([C@@H]2O[C@H](CO)[C@@H](N=[N+]=[N-])[C@H]2F)c(=O)[nH]c1=O | 440 | 168 | 103 |  | 1.26 and 2.06 | 2.62 and 4.27 |
| Cc1cn([C@H]2C[C@H](N=[N+]=[N-])[C@@H](CO)O2)c(=O)[nH]c1=O [ZIDOVUDINE] | 96 | 0.006 | 0.0045 |  | 8833 and 11778 | 16000 and 21333 |
| Nc1ccn([C@H]2CC[C@@H](CO)O2)c(=O)n1 [ZALCITABINE] | 100 | 0.236 | 0.24 |  | 1326 and 1304 | 424 and 417 |
